Compounds with a hit are over-represented: about 2.2% of the library has one in this group of screens.
LEDGF integ inh: blocks HIV-1 LEDGF/p75-dependent DNA integration. TR-FRET IN-LEDGF/p75 DNA integration, Eu/Cy5. inhibition, % at 3.7 µM. actives 0.64% (n = 370,000). AID 743269;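 active = inhibition above the screen-wide mean plus 3 SD, cut at about 13% in these data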;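 note: signal is the Cy5 over europium emission ratio at 671 and 618 nm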
SIAE primary: human SIAE inhibition, primary screen. Q9HAT2. SIAE FP-Rh probe binding, fluorescence polarization. AID 1053197. actives 0.69% (n = 370,000). inhibition, % at 9.66 µM;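 active = inhibition above a cutoff: mean of compounds within the control limits plus 3 SD of those, cut at about 17% in these data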
HTRA1 inhibitor: HTRA1 (human) protease inhibition | recombinant HTRA1, FP-rhodamine activity-based probe, fluorescence polarization | inhibition, % at 5.96 µM | actives 0.5% (n = 340,000) | AID 504803; in the data active = inhibition above about 36%
TCR-CD3 inh: inhibitors of human TCR-CD3 interaction. TAMRA-labeled TCR probe fluorescence, biochemical. actives 0.37% (n = 360,000). inhibition, % at 9.4 µM; in the data active = inhibition above about 19%;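 note: recombinant mutant TCR 2C K166C tagged with TAMRA read by polarization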
TDP2 inh: blocks human TDP2 phosphodiesterase activity | O95551 | recombinant TDP2, T5PNP hydrolysis, p-nitrophenol absorbance 415 nm | inhibition, % at 12.8 µM | actives 0.34% (n = 370,000) | AID 720702;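 active = inhibition above the mean of all tested compounds plus 3 SD, set per campaign, cut at about 25% in these data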
Target sequence (O95551 whole entry, looked up): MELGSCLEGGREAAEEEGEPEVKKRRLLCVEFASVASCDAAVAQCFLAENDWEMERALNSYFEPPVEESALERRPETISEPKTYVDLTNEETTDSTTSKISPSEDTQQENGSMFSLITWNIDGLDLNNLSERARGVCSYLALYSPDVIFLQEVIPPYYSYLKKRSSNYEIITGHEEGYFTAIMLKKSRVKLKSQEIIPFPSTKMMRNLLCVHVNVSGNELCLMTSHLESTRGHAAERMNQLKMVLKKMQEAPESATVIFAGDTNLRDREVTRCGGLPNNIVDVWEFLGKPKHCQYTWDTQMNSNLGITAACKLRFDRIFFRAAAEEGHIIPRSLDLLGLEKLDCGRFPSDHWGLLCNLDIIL
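Evaluation: % inhibition relative to enzyme-containing and enzyme-free wells. Material: recombinant human TDP2. Benchmarks: enzyme-free and DMSO wells. Timing: enzyme reaction with compound for 2 h at 37 °C. Compound dosing: 12.8 µM only. Measured by: p-Nitrophenol epi absorbance. Reagent: T5PNP substrate at 5 mM, a TopII-DNA adduct mimic. Replication: single well per compound.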
ABHD4 inh: inhibitors of mouse ABHD4; Q8VD66; purified mABHD4, FP-Rh probe fluorescence polarization; inhibition, % at 8.92 µM; actives 0.54% (n = 370,000);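 active = inhibition exceeding the mean over every tested compound plus 3 SD, cut at about 30% in these data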
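Assay system: mouse ABHD4 enzyme, wild type / Also added: fluorescent activity-based probe FP-Rh / Doses: single nominal dose of 8.92 µM, 0.89% DMSO final / Timing: 45 min compound pre-incubation plus 60 min probe step, 25 °C / Signal: FP readout, ex 525 nm / em 598 nm / Control set: S159A mutant/DMSO as 100%, compound-well median as 0%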
HTRA1 inh conf: confirmation of human HTRA1 inhibitors | inhibition, % at 5.96 µM | recombinant HTRA1, FP-rhodamine activity-based probe, fluorescence polarization | actives 66% (n = 1,600) | shares compounds with HTRA1 inhibitor;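 active = mean inhibition over three repeats above a set limit taken from the earlier primary screen, cut at about 37% in these data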;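 note: inhibitors block probe binding so polarization drops and inhibition rises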
Large screens that a line does not name were inactive (follow-up assays come after a bar, where shown).

Cc1ccc(S(=O)(=O)N/N=C/c2ccccc2O)cc1[N+](=O)[O-]	none
c1ccc(CN2CCC(=NNc3nc4ccccc4[nH]3)CC2)cc1	HTRA1 inhibitor 37 | HTRA1 inh conf inactive
CCCn1c(Nc2nc3ccccc3n2C)nc2ccccc21	HTRA1 inhibitor 39.3 | HTRA1 inh conf 46.9
CN(C)S(=O)(=O)c1cccc(NC(=S)Nc2cccc3cnccc23)c1	TDP2 inh 28
c1cncc(-c2cnc3ccccc3c2)c1	none
Cc1cccc(NC(=S)NNc2ncc(C(F)(F)F)cc2Cl)c1	none
Oc1ccccc1/C=N/NC(=S)NC1CC2CC1C1C=CCC21 (configuration not stated)	HTRA1 inhibitor 37 | HTRA1 inh conf inactive
Cc1cccc[n+]1C1C(c2ccccc2)C(C#N)=C(C(=C=[N-])C#N)NC1(O)C1CC1 (configuration not stated)	HTRA1 inhibitor 67 (no result: LEDGF integ inh, SIAE primary, TCR-CD3 inh, TDP2 inh, ABHD4 inh) | HTRA1 inh conf 49
O=C(CC1CCCC1)N[C@H](C(=O)N1CCC[C@H]1C(=O)NCCc1ccccc1Cl)c1ccccc1	none (no result: HTRA1 inhibitor)
N#CCC[C@H]1CC[C@]2(CCCN(C(=O)c3ccc4ccccc4n3)C2)O1	none (no result: HTRA1 inhibitor, TCR-CD3 inh)
CCC(=O)NC(c1cc(Cl)c2cccnc2c1O)C(C)C (configuration not stated)	HTRA1 inhibitor 53 | HTRA1 inh conf 58
O=C(COC(=O)C1CC2CCCC(C1)C2=O)NNC(=O)c1ccccc1Br (configuration not stated)	none
CCN(CC)CCn1c2ccccc2c(=O)c2c(O)ccc(O)c21	HTRA1 inhibitor 55, ABHD4 inh 33 | HTRA1 inh conf 48
CCOC(=O)N1CCC(NC(=O)CCN2C(=O)C3C4C=CC(C4)C3C2=O)CC1 (configuration not stated)	none
CC[n+]1ccc(C)c2cc(P(=O)(c3ccccc3)c3ccccc3)ccc21	HTRA1 inhibitor 44 | HTRA1 inh conf inactive
CC(C)C(=O)Nc1ccc(C(=O)N/N=C/c2cc(Br)cc(Br)c2O)cc1	none
FC(F)(F)c1cnc(NNC(=S)Nc2ccccc2Cl)c(Cl)c1	HTRA1 inhibitor 43 | HTRA1 inh conf inactive
N#CC1=C(N)Oc2c(ccc3cccnc23)C1c1ccccc1 (configuration not stated)	HTRA1 inhibitor 41 | HTRA1 inh conf inactive
CC1(C)CC(=O)C2=C(C1)c1c(ccc3ccccc13)NC2c1cc([N+](=O)[O-])cc([N+](=O)[O-])c1O (configuration not stated)	none
CCOC(=O)C1CCN(C(=O)COC(=O)c2ccc(Br)o2)CC1	none
COc1ccc(N(C)S(=O)(=O)c2cccc(C(=O)Nc3nnc(C4CC4)s3)c2)cc1	none
Nc1ccccc1N=Nc1ccccc1N	HTRA1 inhibitor 42 | HTRA1 inh conf 39
Cc1[nH]c2ccccc2c1CC(=O)Nc1ccc(N(C)c2cccnc2)c(-c2cccc(Cl)c2)c1	ABHD4 inh 30 (no result: HTRA1 inhibitor)
Cn1nnnc1N=N/C(=N/Nc1ccccc1)c1ccccc1	HTRA1 inhibitor 42 | HTRA1 inh conf inactive
O=C(O)c1ccccc1NC(c1ccccc1)c1ccc2cccnc2c1O (configuration not stated)	HTRA1 inhibitor 49.0 | HTRA1 inh conf 67.5
COc1ccc(/C=N\NC(=O)c2cc(O)c(O)c(O)c2)cc1COc1ccc(C(=O)OCC(C)C)cc1	HTRA1 inhibitor 58.3 | HTRA1 inh conf 55.1
CC[C@@H](C)[C@H](NC(=O)OC(C)(C)C)c1nnc(S(=O)(=O)Cc2cc(C)ccc2C)o1	none
COCCCN1CCC2(CCC(c3ccccc3)CC2)C1=O (configuration not stated)	none (no result: HTRA1 inhibitor, TCR-CD3 inh)
Nc1[nH]c(C(=O)c2ccc(Cl)cc2)c(-c2ccc(Br)cc2)c1C(=O)NCc1ccc(Cl)cc1Cl	none (no result: HTRA1 inhibitor)
Cc1ccc2[nH]c(=O)c(C3C(C#N)=C(N)Oc4c3ccc3cccnc43)cc2c1 (configuration not stated)	SIAE primary 25, HTRA1 inhibitor 73 | HTRA1 inh conf inactive
C[C@H](O)[C@@H]1C(=O)N2CCc3c([nH]c4c(-c5ccccc5)cccc34)[C@@H]2C[C@@H]1N(C)C(=O)Nc1ccccc1	none (no result: HTRA1 inhibitor)
Cn1c(SCC2CCC2)nnc1-c1ccco1	none (no result: HTRA1 inhibitor, TCR-CD3 inh)

Compound activity (PubChem)
